V1R ag counter: agonists of human V1a receptor, primary screen, counter-screen for OXTR agonist project, fluorescence, CHO-V1R cells. Fluo-8 calcium fluorescence, agonist mode; 0% DMSO, 100% 3 nM vasopressin. activation, % at 3 µM. 0.25% of 320,000 active. AID 2797, 2010;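 active = activation above the mean activation of all tested compounds plus 3 SD, per screening run, cut at about 20% in these data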;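 note: signal is peak over basal fluorescence ratio across a 100 second FLIPR read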
OX1R antag-1: OX1R (HCRTR1) antagonists, primary screen, fluorescence, CHO/OX1R cells, Fluo-8 calcium, orexin A. Orexin/Hypocretin receptor type 1 (Homo sapiens), O43613. Fluo-8 calcium fluorescence. inhibition, % at 5 µM. 0.43% of 330,000 active. AID 434989, 2010;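 active = inhibition above its plate's threshold, mean inhibition of all tested compounds on the plate plus 3 SD, cut at about 37% in these data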
OXTR ag: human OXTR agonists, primary screen, fluorescence, CHO-OTR cells, Fluo-8 calcium | Fluo-8 calcium fluorescence; normalized: DMSO 0%, oxytocin 100% | 0.32% of 320,000 active | activation, % at 3 µM | AID 2435, 2010 | Oxytocin receptor (Homo sapiens), P30559;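 active = activation above the mean of all tested compounds plus 3 SD, cutoff set per screening run, cut at about 20% in these data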;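 note: peak over basal fluorescence ratio from a 100 s FLIPR kinetic read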
Target sequence (P30559 whole entry, looked up): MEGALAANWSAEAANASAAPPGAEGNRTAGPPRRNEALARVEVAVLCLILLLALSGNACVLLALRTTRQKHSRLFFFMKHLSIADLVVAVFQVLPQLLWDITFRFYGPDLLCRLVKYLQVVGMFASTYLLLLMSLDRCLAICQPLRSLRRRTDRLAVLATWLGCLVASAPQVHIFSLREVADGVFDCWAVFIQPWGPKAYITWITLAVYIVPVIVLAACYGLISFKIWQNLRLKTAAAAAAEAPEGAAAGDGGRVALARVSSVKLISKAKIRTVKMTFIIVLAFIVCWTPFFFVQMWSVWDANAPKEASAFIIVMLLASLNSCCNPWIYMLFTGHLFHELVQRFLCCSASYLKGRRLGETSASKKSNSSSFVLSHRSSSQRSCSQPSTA
OXTR potentiator: human OXTR potentiators, primary screen, fluorescence, CHO-OTR cells, Fluo-8 calcium | Oxytocin receptor (Homo sapiens), P30559 | Fluo-8 calcium fluorescence, potentiator mode; 0% = oxytocin EC15, 100% = EC100 | activation, % at 3 µM | 0.061% of 320,000 active;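 active = activation above that plate's cutoff, the mean activation of tested compounds plus 3 SD, cut at about 6.6% in these data, passing the limit was not always enough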
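assay system = CHO-OTR cells, human receptor | schedule = compound 6 min at room temperature before oxytocin, 100 s read | detection = Fluo-8 intracellular calcium fluorescence, ex 470-495, em 515-575 nm | evaluation = normalized max/min fluorescence ratio, % activation | control set = EC15 oxytocin alone as 0%, 75 nM oxytocin (EC100) as 100%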
OX1R antag-2: antagonists of human orexin 1 receptor (OX1R); inhibition, % at 6.6 µM; 1.8% of 330,000 active; OX1R-expressing cells, FRET antagonist read-out; AID 485270, 2010; in the data active = inhibition mostly above about 38%, no sharp cut-off; inactive = mostly below about 40%
CHO parental Ca: ATP-evoked calcium signal inhibitors, parental CHO, primary screen, counter-screen for OX1R antagonist project, cell-based, fluorescence, Fluo-8 calcium dye; parental CHO-K1, ATP-induced calcium, Fluo-8 fluorescence; inhibition, % at 5.6 µM; 0.63% of 330,000 active; AID 463079, 2010;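 active = inhibition above that plate's mean sample inhibition plus 3 SD, cut at about 26% in these data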
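Material: parental CHO cells / Compound: single nominal dose of 5.6 µM per compound / Signal: Fluo-8 fluorescence / Replicates: singlicate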
A number is an active result; . = inactive; + = active, no number. Compounds with a hit are over-represented: about 2.6% of the library has one in this group of screens.

SMILES	V1R ag counter	OX1R antag-1	OXTR ag	OXTR potentiator	OX1R antag-2	CHO parental Ca
CCOc1ccc(NC(=O)CSCc2cnn(-c3ccccc3)c2-n2cccc2)cc1	.	.	.	.	76	.
COc1cccc(C(=O)Nc2c(C(N)=O)oc3ccccc23)c1	.	.	.	.	77	.
C=CCN(CC=C)C(=O)c1ccc(OC2CCN(S(=O)(=O)N(C)C)CC2)cc1	.	.	.	.	.	.
CC(Oc1ccc(Cl)cc1Cl)c1nc(-c2ccc(NC(=O)c3ccncc3)cc2)no1 (centres undefined)	.	.	.	.	.	43.2
COc1ccc(CNC(=O)CN(c2ccc(C(C)C)cc2)S(=O)(=O)c2c(C)noc2C)cc1	.	.	.	.	.	.
CCn1c(=NC(=O)CS(=O)(=O)c2ccccc2)sc2cccc(OC)c21	.	.	.	.	33	.
CCOC(=O)c1cnc(SCc2nc(N)nc(Nc3ccc(F)cc3)n2)nc1N	.	.	.	.	60.6	.
CC(NC(=O)c1cc2c(=O)n3ccccc3nc2n(CC2CCCO2)c1=N)c1ccccc1 (centres undefined)	.	.	.	.	37	.
Cc1cc(NC(=O)c2ccc(Cl)c([N+](=O)[O-])c2)no1	.	.	.	.	.	43.3
O=C(CCOc1ccccc1)Nc1ccccc1F	.	.	.	.	.	.
Cc1ccc(-n2c(SCC(=O)N(C)C)nnc2-c2ccco2)cc1	.	.	.	.	.	.
COc1ccc2nc(-c3ccccc3)cc(C(=O)OCC(=O)N3CC(C)OC(C)C3)c2c1 (centres undefined)	.	.	.	.	.	.
O=S(=O)(Nc1nc2ccccc2nc1N1CCN(CCO)CC1)c1cc(F)ccc1F	.	.	.	.	.	.
O=C(CN1CCN(Cc2ccccc2)CC1)N=Nc1c(O)[nH]c2ccccc12	.	.	.	.	.	.
COc1ccc(C(=O)NCCCCCCNC(=O)c2ccc(OC)cc2)cc1	.	.	.	.	.	.
O=C(Nc1cccc(-c2cnc3ccccc3n2)c1)c1ccccc1	.	.	.	.	.	.
Cn1c(SCC2CCCO2)nnc1-c1cccc([N+](=O)[O-])c1 (centres undefined)	.	.	.	.	50	.
COc1ccc(C(=O)c2ccc([N+](=O)[O-])cc2)cc1S(=O)(=O)N1CCC(C(=O)O)CC1	.	.	.	.	53.0	.
COc1cccc2cc(C(=O)NCCN3CCOCC3)c(=O)oc12	.	.	.	.	39	.
Cc1cnc(C(=O)OCC(=O)Nc2ccc(C)c(S(=O)(=O)N3CCCCCC3)c2)cn1	.	.	.	.	.	.
CC(=O)Nc1ccc(NC(=O)C(C)OC(=O)CCCN2C(=O)c3cccc4cccc(c34)C2=O)cc1 (centres undefined)	.	.	.	.	74.1	.
NC(=O)C1CCCN(C(=O)CCC(=O)c2cccs2)C1 (centres undefined)	.	.	.	.	.	.
O=C(c1ccc([N+](=O)[O-])o1)N1CCc2ccccc21	.	.	.	.	42	.
COC(=O)c1cc(OC)c(OC)cc1N1C(=O)CC(C)(C)CC1=O	.	.	.	.	.	.
Cc1cccc(C)c1NC(=O)CN1C(=O)COc2ccccc21	.	.	.	.	.	.
Cc1nc2ccc(NC(=O)c3ccc4ccccc4n3)cc2s1	.	.	.	.	65.4	.
O=C(CCNC(=O)c1ccc(Br)cc1)NCCCN1CCCC1=O	.	.	.	.	.	.
